Data taken from the RNAGym collection of RNA variant scans (doi:10.1126/science.aae0568).
Variants at the floor of the assay were thinned out.

B1: tRNA (parent)
chain: GUUCCGUUGGCGUAAUGGUAACGCGUCUCCCUCCUAAGGAGAAGACUGCGGGUUCGAGUCCCGUACGGAACG

Variants of: B1
Assay: yeast fitness relative to wild type (ratio to wild type); higher = fitter; tRNA-Arg(CCU), competitive growth, 37 C, YPD
Outline: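 A pool of Saccharomyces cerevisiae strains, each with a tRNA-Arg(CCU) gene variant at the native genomic locus, was competed in YPD at 37°C for 24 hours across six parallel replicates. The variants had been chemically synthesised at a 3% per-site mutation rate over 69 sites, and gene amplicons before and after competition were read by 100-nucleotide paired-end sequencing. Darwinian fitness relative to wild type rested on changes in genotype frequencies. Genotypes required ≥ 100 starting reads, and estimates < 0.5 were set to 0.5.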

Variant | yeast fitness
GUUCCGUUGGCGUUAUGGUAACGCGUCUCCCUCCUAAGGAGAAGACUGCGGGUUCGAGUCCCGUCCGGAACG [A14U A65C] | 0.611
GUUCCGUUGGCGUUAUGGUAACGUGUCUCCCUCUUAAGGAGAAGACUGGGGGUUCGAGUCCCGUACGGAACG [A14U C24U C34U C49G] | ≤ 0.5
GUUCCGUUGGCGUUAUGGUAACGUGUCUCCCUACUAAGGAGAACACCGCGGGUUCGAGUGCCGUACGGAACG [A14U C24U C33A G44C U47C C60G] | ≤ 0.5
GUUCCGUUGGCGUUAUGGUAACGCGUUUCCCUCCUAAGGAGAAGACUGCGGGUUGGAGUCCCGUACGCAACG [A14U C27U C55G G68C] | ≤ 0.5
GUUCCGUUGGCGUUAUGGUAACGGGUCUCCAUCCUAAGGGGAACACUGCGGGUUCGAGUCCCGUACGGAACG [A14U C24G C31A A40G G44C] | ≤ 0.5
GUUCCGUUGGCGUUAUGGUAACGCGUGUCCCUCCUAAGGAGAAGACUGCGGAUUCGAGUCCCCUACGGAACG [A14U C27G G52A G63C] | ≤ 0.5
GUUCCGUUGGCGUUAUGGUAACGCGUGUCCCUCCUGAGGAGAAGAAUGCGGGUUCGAGACCCGUACGGAACG [A14U C27G A36G C46A U59A] | 0.52
GUUCCGUUGGCGUUAUGGUAACGAGUCUCCCUCCUAAGGAGAAGACUGCGGGUUGGAGUCCCGUACGGAACG [A14U C24A C55G] | ≤ 0.5
GUUCCGUUGGCGUUAUGGUAACGCGUAUCCCUCCUAAGGAGAAGACUGCGGGUUCGAGUCCGGUACGGAACG [A14U C27A C62G] | 0.667
GUUCCGUUGGCGUUAUGGUAACGAGUCUCUCUCCUAGGGAGAAGACUGCGGGUUCGAGUCCCGUACGGAACG [A14U C24A C30U A37G] | ≤ 0.5
GUUCCGUUGGCGUUAUGGUAAAGCGUCUCCCUCCUAAGGAGAGGACUGCGGCUUCGAGUCCCGUACGGAACG [A14U C22A A43G G52C] | ≤ 0.5
GUUCCGUUGGCGUUAUGGUAACGCGUCUCCCUCCUAAGGAGAAGACUGCGGGUUCGAGUCCCGUACGGACCG [A14U A70C] | 0.596
GUUCCGUUGGCGUUAUGGUAACGGGUCUCCCUCCUAAGGAGCAGACUGCGGGUUCGAGUCCCGUACGGAACG [A14U C24G A42C] | 0.531
GUUCCGUUGGCGUUAUGGUAAUGCGUCUCCCUCCUAAGGUGAACACUGCGGGUUCGCGUCCCGUACGGAACG [A14U C22U A40U G44C A57C] | 0.635
GUUCCGUUGGCGUUAUGGUAACGCGUCUACCUCCUAAGGAGAAGACUGAGGGUUCGAGUCCCGUACGGAACG [A14U C29A C49A] | ≤ 0.5
GUUCCGUUGGCGUUAUGGUAACGGGUCUCCCUCCUAAGGAAAAAACUGCGGGUUCGAGUCUCGUACGGAACG [A14U C24G G41A G44A C61U] | ≤ 0.5
GUUCCGUUGGCGUUAUGGUAACGGGUCUCCCUCCUAAGGAGAAGACUGCGGGUUCGCGUCCCGUGCGGAACG [A14U C24G A57C A65G] | ≤ 0.5
GUUCCGUUGGCGUUAUGGUAACGCGUCUUCCUCCUAUGGAAAAGACUGCGGGUUCGAGUCCCGUACGGAACG [A14U C29U A37U G41A] | ≤ 0.5
GUUCCGUUGGCGUUAUGGUAACGGGGCUCCCUCCUAAGGAGAAGACUGCGGGUUCCAGUCCCGUACGGAACG [A14U C24G U26G G56C] | ≤ 0.5

Variant | yeast fitness
GUUCCGUUGGCGUUAUGGUAAAGCGUCUCCCUCCUAAGGAGAGGACUGUGGGUUCGAGUCCCGUACGGAACG [A14U C22A A43G C49U] | ≤ 0.5
GUUCCGUUGGCGUUAUGGUAACGCGUCUACCUCCUAAGGAGAAGACUGCGGGUACGAGACCCGUACGGAACG [A14U C29A U54A U59A] | 0.574
GUUCCGUUGGCGUUAUGGUAACGGGUCUCCCUCCUAAGGAGAAGACUGCGGGUUCGAAUCCCGUACGGAACG [A14U C24G G58A] | 0.561
GUUCCGUUGGCGUUAUGGUAACGCGUCUGCCUCCUAAGGAGAAGACUGCGGGUUGGAGUCCCGUACGGGGCG [A14U C29G C55G A69G A70G] | ≤ 0.5
GUUCCGUUGGCGUUAUGGUAAUGCAUCUCCCUCCUAAGGAGAAGACUGCGGGUUGGAGUUCCGUACGGAACG [A14U C22U G25A C55G C60U] | ≤ 0.5
GUUCCGUUGGCGUUAUGGUAACGCGUCUCACCCCUAAGGAGAAGACUGCGGGUUCGAGUCCCGUACGGAACG [A14U C30A U32C] | ≤ 0.5
GUUCCGUUGGCGUUAUGGUAAAGCGUCUCCCUCCUAAGGAGAAGACUGCGGGUUCGCGUCCCGUACGGAACG [A14U C22A A57C] | ≤ 0.5
GUUCCGUUGGCGUUAUGGUAAGGCGUCUCCCUCCUAAGGAGAUGACUGCGGGUUCGCGUCCCCUAUGGAACG [A14U C22G A43U A57C G63C C66U] | ≤ 0.5
GUUCCGUUGGCGUUAUGGUAACGCGUGUCCCUCCUAAGGAGAAGACUGCGGGUUCGAGUCCCGUAUGGAACG [A14U C27G C66U] | ≤ 0.5
GUUCCGUUGGCGUUAUGGUAACGGGCCCCCCUCCUAAGGAGAAGUCUGAGGGUUCGAGUCCCGUACGGAACG [A14U C24G U26C U28C A45U C49A] | ≤ 0.5
GUUCCGUUGGCGUUAUGGUAACGCGUCUCACUCCUAAGGAGAAGACUGCGGGUUAGAGUCCAGUACGGAACG [A14U C30A C55A C62A] | 0.578
GUUCCGUUGGCGUUAUGGUAAGGCGUCUCCCUCCUAAGGAGAAGACUGCGGGUUCGAGUGCCGUACGGAACG [A14U C22G C60G] | ≤ 0.5
GUUCCGUUGGCGUUAUGGUAAUGCAUCUCCCUCCUAAGGAGAAGACUGCGGGUUGGAGUUCCGUACGCAACG [A14U C22U G25A C55G C60U G68C] | ≤ 0.5
GUUCCGUUGGCGUUAUGGUAACGGGUCUCCCUCCUAAGGAAAAAACUGCGGGAUCGAGUCCCGUACGGAACG [A14U C24G G41A G44A U53A] | 0.55
GUUCCGUUGGCGUUAUGGUAACGCGUCUCCCUCCUAAGGAGAAGACUGCGGGUUCGAGUCCCGUACGGCACG [A14U A69C] | 0.635
GUUCCGUUGGCGUUAUGGUAACGCGUCUCCCUCCUAAGGAGAAGACUGCGGGUUCGAGUCCCGUACGGGACG [A14U A69G] | 0.608
GUUCCGUUGGCGUUAUGGUAACGCGUCUCGCUCCUAAGGAGAAGACUGCGGGUUUGAGUCCCGUACGGAACG [A14U C30G C55U] | ≤ 0.5
GUUCCGUUGGCGUUAUGGUAACGCGUCUGCCUCGUAAGGAGAAGACUGCGGGUUCGAGUCCCGUACGGAACG [A14U C29G C34G] | ≤ 0.5
GUUCCGUUGGCGUUAUGGUAACGCGUCUUCCUCCUAAGGAGAAGACUGCGGGUUUGAGUCCCGUACGGAACG [A14U C29U C55U] | ≤ 0.5
